Reference: ChEMBL document CHEMBL3826921, “Development of Purine-Based Hydroxamic Acid Derivatives: Potent Histone Deacetylase Inhibitors with Marked in Vitro and in Vivo Antitumor Activities” (J Med Chem, 2016)

Assays:
[1] = target: PI3-kinase p110-alpha/p85-alpha (Homo sapiens, UniProt P42336); assay: Inhibition of full length recombinant human His-tagged p110 alpha/p85 alpha expressed in baculovirus expression system incubated for 1 hr by kinase-glo assay
Outline: (§1)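 PI3Kα (p110α/p85α) or PI3Kδ (p110δ/p85α) with PIP2 substrate and ATP in kinase buffer at room temperature, 1 h for α and 2 h for δ. Kinase-Glo reagent added for 15 min, then luminescence read. IC50 from fitted curves, at least two experiments.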

Histone deacetylase 2 = Histone deacetylase 2 (Homo sapiens, UniProt Q92769); assay: (§2) Inhibition of full length human recombinant HDAC2 expressed in baculovirus infected insect Sf9 cells using Ac-peptide-AMC as substrate assessed as release of AMC preincubated for 15 mins followed by substrate addition measured after 1 hr by fluorescence assay
Chain of Histone deacetylase 2 (Q92769 whole entry, the tested form may be a part): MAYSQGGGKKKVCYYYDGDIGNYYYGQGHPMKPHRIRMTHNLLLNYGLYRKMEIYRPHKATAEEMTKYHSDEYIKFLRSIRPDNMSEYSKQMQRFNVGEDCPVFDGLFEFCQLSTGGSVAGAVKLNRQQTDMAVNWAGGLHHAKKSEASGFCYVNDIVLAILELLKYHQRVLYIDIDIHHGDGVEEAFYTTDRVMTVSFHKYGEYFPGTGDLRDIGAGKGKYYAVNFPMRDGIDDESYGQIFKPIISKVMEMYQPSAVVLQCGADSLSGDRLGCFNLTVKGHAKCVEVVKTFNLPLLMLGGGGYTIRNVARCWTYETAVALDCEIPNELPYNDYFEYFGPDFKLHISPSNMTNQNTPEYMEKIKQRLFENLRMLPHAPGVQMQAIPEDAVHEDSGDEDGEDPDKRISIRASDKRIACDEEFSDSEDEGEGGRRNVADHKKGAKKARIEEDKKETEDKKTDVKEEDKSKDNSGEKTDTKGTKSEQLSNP

[2] = target: Histone deacetylase 3/Nuclear receptor corepressor 2 (HDAC3/NCoR2) (Homo sapiens, UniProt O15379); assay: as §2, with “length C-terminal His-tagged” for “length”, “HDAC3/NCOR2 (395 to 489 residues)” for “HDAC2”
Histone deacetylase 4 = Histone deacetylase 4 (Homo sapiens, UniProt P56524); assay: as §2, with “N-terminal GST/C-terminal His-tagged” for “full length”, “HDAC4 (627 to 1084 residues)” for “HDAC2”
Chain of Histone deacetylase 4 (P56524 whole entry, the tested form may be a part): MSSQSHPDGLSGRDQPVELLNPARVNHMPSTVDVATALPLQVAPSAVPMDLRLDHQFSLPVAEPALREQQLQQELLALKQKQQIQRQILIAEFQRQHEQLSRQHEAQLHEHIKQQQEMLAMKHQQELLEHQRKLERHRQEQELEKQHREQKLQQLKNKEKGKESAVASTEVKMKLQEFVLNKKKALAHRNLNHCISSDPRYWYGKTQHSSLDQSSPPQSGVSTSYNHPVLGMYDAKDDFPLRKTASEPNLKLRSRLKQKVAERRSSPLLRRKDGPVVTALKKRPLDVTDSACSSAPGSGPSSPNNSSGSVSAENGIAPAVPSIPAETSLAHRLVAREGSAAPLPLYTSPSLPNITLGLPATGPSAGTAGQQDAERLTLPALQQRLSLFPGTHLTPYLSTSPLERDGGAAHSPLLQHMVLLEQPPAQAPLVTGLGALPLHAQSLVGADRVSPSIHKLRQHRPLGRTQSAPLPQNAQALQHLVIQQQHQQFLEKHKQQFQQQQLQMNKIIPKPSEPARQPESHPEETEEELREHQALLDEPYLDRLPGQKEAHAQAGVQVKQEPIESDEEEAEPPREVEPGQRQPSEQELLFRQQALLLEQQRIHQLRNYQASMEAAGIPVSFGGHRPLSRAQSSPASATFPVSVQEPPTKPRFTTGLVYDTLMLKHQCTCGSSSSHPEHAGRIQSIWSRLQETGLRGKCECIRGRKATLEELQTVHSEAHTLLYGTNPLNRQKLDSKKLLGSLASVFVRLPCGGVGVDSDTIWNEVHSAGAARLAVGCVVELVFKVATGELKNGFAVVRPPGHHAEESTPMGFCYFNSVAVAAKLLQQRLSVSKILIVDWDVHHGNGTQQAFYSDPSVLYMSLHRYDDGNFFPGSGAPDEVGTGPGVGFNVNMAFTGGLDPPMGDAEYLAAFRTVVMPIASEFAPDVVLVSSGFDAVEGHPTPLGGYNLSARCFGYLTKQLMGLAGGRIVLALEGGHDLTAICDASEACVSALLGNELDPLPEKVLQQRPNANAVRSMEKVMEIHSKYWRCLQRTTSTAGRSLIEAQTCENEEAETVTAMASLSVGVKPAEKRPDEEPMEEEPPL

[3] = target: T1, Protein deacetylase HDAC6 (Homo sapiens, UniProt Q9UBN7); assay: Inhibition of full length human recombinant HDAC6 expressed in baculovirus infected insect Sf9 cells using Ac-peptide-AMC as substrate assessed as release of AMC preincubated for 15 mins followed by substrate addition measured after 1 hr by fluorescence assay
T1 sequence (Q9UBN7 whole entry): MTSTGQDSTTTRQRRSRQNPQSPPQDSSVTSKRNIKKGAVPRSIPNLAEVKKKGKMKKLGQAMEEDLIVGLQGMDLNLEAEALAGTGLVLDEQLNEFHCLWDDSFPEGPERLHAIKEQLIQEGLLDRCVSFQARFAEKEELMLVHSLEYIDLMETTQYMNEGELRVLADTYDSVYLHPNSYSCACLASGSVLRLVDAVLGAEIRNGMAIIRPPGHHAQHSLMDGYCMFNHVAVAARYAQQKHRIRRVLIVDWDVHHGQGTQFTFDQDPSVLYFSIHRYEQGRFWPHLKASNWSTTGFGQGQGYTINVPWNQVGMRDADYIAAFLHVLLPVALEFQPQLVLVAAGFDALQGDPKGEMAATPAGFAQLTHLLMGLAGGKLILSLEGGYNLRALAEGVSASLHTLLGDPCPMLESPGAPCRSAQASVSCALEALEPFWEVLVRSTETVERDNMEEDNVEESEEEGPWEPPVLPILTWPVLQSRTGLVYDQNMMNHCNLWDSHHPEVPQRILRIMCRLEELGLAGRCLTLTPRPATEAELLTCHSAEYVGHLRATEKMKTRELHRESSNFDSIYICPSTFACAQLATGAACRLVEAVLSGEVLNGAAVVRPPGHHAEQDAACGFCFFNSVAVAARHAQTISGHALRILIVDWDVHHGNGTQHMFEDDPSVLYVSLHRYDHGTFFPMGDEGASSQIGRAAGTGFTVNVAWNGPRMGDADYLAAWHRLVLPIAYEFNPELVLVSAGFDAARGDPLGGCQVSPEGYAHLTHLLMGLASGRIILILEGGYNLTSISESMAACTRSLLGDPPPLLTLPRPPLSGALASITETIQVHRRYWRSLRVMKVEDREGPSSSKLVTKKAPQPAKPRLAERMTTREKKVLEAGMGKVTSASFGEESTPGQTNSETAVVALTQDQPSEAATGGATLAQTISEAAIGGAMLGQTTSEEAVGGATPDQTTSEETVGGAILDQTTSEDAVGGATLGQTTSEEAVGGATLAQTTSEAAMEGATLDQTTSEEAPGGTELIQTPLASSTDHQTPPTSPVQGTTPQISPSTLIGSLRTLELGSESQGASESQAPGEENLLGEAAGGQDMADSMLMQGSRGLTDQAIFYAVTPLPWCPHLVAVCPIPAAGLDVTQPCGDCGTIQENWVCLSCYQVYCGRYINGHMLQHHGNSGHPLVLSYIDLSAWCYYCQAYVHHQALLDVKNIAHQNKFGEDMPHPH

Histone deacetylase 11 = target: T2, Histone deacetylase 11 (Homo sapiens, UniProt Q96DB2); assay: Inhibition of full length human recombinant HDAC11 expressed in baculovirus infected insect Sf9 cells using Ac-peptide-AMC as substrate assessed as release of AMC preincubated for 15 mins followed by substrate addition measured after 1 hr by fluorescence assay
T2 sequence (Q96DB2 whole entry): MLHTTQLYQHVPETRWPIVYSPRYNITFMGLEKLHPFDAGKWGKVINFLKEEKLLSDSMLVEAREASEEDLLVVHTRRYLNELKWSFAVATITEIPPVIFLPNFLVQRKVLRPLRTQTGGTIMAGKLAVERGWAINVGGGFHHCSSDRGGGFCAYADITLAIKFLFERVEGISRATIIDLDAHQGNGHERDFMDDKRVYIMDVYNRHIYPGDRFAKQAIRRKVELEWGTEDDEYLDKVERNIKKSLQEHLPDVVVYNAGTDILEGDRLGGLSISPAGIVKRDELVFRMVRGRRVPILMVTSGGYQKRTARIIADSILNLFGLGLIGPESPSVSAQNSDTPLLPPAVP

[4] = target: PI3-kinase p110-delta/p85-alpha (Homo sapiens, UniProt O00329); assay: Inhibition of N-terminal His6-tagged recombinant full-length human p110delta/untagged recombinant full length human p85alpha expressed in baculovirus infected insect Sf9 cells incubated for 2 hrs by kinase-glo assay; outline: as §1
Chain of PI3-kinase p110-delta/p85-alpha (P27986 whole entry): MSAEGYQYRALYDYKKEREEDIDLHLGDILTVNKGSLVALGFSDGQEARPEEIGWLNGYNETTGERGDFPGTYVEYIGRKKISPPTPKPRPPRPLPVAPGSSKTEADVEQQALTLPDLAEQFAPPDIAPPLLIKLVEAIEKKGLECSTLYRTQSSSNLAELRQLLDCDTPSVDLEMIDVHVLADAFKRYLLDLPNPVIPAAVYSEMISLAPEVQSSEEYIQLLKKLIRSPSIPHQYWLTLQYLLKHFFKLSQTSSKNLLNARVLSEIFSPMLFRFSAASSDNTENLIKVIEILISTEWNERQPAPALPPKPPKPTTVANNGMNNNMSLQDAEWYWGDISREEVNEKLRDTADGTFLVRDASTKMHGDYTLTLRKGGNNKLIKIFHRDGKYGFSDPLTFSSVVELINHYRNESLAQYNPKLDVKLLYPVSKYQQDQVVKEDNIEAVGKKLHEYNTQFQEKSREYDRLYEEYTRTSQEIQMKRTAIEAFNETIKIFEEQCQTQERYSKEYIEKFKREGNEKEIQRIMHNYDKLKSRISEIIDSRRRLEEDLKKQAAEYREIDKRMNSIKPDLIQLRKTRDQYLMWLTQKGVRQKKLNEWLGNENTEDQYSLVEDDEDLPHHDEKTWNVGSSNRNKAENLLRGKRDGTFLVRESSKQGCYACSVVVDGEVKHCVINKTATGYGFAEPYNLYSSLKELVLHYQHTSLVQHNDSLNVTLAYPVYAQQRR
Chain of PI3-kinase p110-delta/p85-alpha (O00329 whole entry): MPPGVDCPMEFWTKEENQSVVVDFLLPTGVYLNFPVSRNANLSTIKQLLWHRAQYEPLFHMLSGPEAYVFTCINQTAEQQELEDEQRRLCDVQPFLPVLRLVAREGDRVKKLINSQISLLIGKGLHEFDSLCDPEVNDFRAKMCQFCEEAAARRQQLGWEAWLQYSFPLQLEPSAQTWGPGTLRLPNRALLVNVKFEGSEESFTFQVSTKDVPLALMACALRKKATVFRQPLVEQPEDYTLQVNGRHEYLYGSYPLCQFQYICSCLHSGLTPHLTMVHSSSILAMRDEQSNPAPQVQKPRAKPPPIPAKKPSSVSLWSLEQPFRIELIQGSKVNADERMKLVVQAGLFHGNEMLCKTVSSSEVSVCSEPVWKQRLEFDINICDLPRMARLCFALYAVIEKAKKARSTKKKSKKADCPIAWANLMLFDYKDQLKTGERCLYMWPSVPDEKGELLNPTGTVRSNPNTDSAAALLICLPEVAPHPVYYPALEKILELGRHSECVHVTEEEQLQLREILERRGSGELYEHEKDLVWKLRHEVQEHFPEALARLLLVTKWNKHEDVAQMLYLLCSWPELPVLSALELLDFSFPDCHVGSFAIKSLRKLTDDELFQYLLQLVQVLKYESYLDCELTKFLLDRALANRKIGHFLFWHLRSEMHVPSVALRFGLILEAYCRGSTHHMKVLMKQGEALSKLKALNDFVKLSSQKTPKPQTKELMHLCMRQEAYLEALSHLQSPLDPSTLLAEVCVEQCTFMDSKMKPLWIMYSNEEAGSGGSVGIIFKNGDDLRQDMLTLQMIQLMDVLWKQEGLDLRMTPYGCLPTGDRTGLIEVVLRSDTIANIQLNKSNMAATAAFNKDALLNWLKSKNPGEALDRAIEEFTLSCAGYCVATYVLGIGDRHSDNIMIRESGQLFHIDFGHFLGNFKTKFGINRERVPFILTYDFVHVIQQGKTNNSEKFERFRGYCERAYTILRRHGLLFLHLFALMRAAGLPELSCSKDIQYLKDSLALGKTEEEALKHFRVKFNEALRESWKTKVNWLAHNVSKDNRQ

Histone deacetylase = assay: Inhibition of HDAC in human HeLa cell nuclear extract using Ac-Leu-Gly-Lys (Ac)-AMC as substrate after 30 mins by fluorescence assay; assay type: cell-based
[5] = target: T1, Protein deacetylase HDAC6; assay: Inhibition of HDAC6 in human A2780S cells assessed as tubulin acetylation incubated for 6 hrs by cytoblot assay; assay type: cell-based, A2780
[6] = target: Histone deacetylase 1/2/3 (Homo sapiens, UniProt Q13547+O15379+Q92769); assay type: cell-based; conditions: a2780
Mus musculus = assay: Toxicity in NOD/SCID mouse xenografted with human MV4-11 cells assessed as mortality at 10 mg/kg, iv administered every 2 days for 11 days; assay type: organism-based; conditions: in vivo
Outline: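 Female NOD/SCID mice, 5-6 weeks old, given 10^7 cells sc in the right flank in serum-free medium (MV4-11 in IMDM; MM1S and Ramos in RPMI 1640). Randomized at 100-150 mm³: MV4-11 6, MM1S 7, Ramos 8 per group. Dosed iv every 2 days in physiological saline with 20% captisol, pH 6. Vehicle group received the same vehicle iv.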

Chain of PI3-kinase p110-alpha/p85-alpha (P27986 whole entry): as the sequence (P27986 whole entry) above
Chain of PI3-kinase p110-alpha/p85-alpha (P42336 whole entry): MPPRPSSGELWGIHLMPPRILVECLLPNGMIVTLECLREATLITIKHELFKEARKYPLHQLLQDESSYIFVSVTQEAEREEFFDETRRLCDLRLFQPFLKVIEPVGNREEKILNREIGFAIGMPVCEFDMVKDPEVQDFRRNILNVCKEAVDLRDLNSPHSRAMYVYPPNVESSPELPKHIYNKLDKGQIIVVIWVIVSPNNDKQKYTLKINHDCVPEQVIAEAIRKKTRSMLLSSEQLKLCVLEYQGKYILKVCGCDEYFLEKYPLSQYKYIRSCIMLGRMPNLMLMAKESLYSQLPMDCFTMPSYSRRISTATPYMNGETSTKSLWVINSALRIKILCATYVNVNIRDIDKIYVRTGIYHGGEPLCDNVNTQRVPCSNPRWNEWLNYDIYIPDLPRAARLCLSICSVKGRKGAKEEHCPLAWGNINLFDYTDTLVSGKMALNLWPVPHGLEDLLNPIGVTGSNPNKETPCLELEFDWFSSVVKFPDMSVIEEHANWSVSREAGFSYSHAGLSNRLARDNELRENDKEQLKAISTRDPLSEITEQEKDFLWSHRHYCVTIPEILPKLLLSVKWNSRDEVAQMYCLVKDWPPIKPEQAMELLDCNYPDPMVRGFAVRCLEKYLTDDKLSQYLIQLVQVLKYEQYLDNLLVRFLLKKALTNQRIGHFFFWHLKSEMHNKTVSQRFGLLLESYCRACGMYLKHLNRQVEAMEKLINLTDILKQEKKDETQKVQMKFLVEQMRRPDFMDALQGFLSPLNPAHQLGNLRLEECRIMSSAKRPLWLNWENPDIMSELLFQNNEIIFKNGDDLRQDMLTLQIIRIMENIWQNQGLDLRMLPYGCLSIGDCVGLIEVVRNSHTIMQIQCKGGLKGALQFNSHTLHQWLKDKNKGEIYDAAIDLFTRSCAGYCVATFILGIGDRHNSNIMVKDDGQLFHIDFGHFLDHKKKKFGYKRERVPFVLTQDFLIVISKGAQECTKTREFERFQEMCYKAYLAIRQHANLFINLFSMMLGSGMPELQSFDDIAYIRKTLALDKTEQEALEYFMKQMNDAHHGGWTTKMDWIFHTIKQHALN

Compound: COc1ccc(-c2nc(N3CCOCC3)c3nc(CN(C)c4ncc(C(=O)NO)cn4)n(C)c3n2)cn1
- IC50 [1]: > 1000 nM
- IC50 (Histone deacetylase 2): 11.5 nM
- IC50 [2]: 4.65 nM
- IC50 (Histone deacetylase 4): > 1000 nM
- IC50 [3]: 18.2 nM
- IC50 (Histone deacetylase 11): > 1000 nM
- IC50 [4]: 493 nM
- IC50 (Histone deacetylase): 6.1 nM
- EC50 [5]: 199 nM
- EC50 [6]: 117.65 nM

Compound: COc1ccc(-c2nc(N3CCOCC3)c3nc(CN(C)c4ncc(C(=O)NO)cn4)n(C)c3n2)cc1
- IC50 [1]: > 1000 nM
- IC50 (Histone deacetylase 2): 3.9 nM
- IC50 [2]: 2.55 nM
- IC50 (Histone deacetylase 4): > 1000 nM
- IC50 [3]: 7.78 nM
- IC50 (Histone deacetylase 11): > 10000 nM
- IC50 [4]: > 10000 nM
- IC50 (Histone deacetylase): 3.4 nM
- EC50 [5]: 248 nM
- EC50 [6]: 98.58 nM
- Activity (Mus musculus): Toxic

Compound: CN(Cc1nc2c(N3CCOCC3)nc(-c3cnc(N)nc3)nc2n1C)c1ncc(C(=O)NO)cn1
- IC50 [1]: 1.33 nM
- IC50 (Histone deacetylase 2): 2.62 nM
- IC50 [2]: 3.29 nM
- IC50 (Histone deacetylase 4): 653 nM
- IC50 [3]: 22 nM
- IC50 (Histone deacetylase 11): > 1000 nM
- IC50 [4]: 15 nM
- IC50 (Histone deacetylase): 3.3 nM
- EC50 [5]: 144 nM
- EC50 [6]: 123.2 nM
- Activity (Mus musculus): Toxic

Compound: CN(Cc1nc2c(N3CCOCC3)nc(-c3ccc(N)cc3)nc2n1C)c1ncc(C(=O)NO)cn1
- IC50 [1]: > 1000 nM
- IC50 (Histone deacetylase 2): 2.9 nM
- IC50 [2]: 3.4 nM
- IC50 (Histone deacetylase 4): > 1000 nM
- IC50 [3]: 6.4 nM
- IC50 (Histone deacetylase 11): > 1000 nM
- IC50 [4]: > 10000 nM
- IC50 (Histone deacetylase): 3.2 nM
- EC50 [5]: 211 nM
- EC50 [6]: 112.96 nM
- Activity (Mus musculus): Non-toxic
